Drawing on ChEMBL document CHEMBL1150672, “Chemical transformations on botryane skeleton. Effect on the cytotoxic activity” (J Nat Prod, 2003), this text covers IC50 and CC50 for four compounds.

The structures appear in SMILES notation. Values after ≈ are worked out from the molar mass of the structure shown.

The nature of data set [1]: Cytotoxicity against human U87MG cells after 24 hrs by MTT assay. It is filed as functional, U-87MG ATCC. The following applies: U-87 MG, read-out: ID50 (the source's name). Put shortly:
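U87-MG glioblastoma cells (ATCC) were grown in MEM with 10% FCS, 1% sodium pyruvate and 1% nonessential amino acids. Cells were seeded at 4 or 8×10^3/well and adhered overnight at 37 °C. They were exposed 24 h, in duplicate, to methanol-dissolved compounds diluted in medium, with a methanol blank. MTT (5 mg/mL stock) was added for 4 h, formazan dissolved in DMSO, and absorbance read at 550 nm.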
A general note: Tetrazolium dyes change colour on reduction, which living cells bring about.

Data set [2] in a line: Cytotoxicity against human Hs 578T cells after 24 hrs by MTT assay. It counts as functional. The following applies: read-out: ID50 (the source's name). Put shortly:
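Hs578T cells (ATCC) were maintained in DMEM with 10% FCS, 1% glutamine and 10 μg/mL insulin. Cells were seeded at 4 or 8×10^3/well and allowed to adhere overnight at 37 °C. They were exposed 24 h, in duplicate, to compounds in methanol diluted with medium, with a methanol blank. MTT (5 mg/mL stock) was added for 4 h, formazan dissolved in DMSO, and A550 measured.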

Data set [3] is described as follows: Cytotoxicity against human IMR90 cells after 24 hrs by MTT assay. It is filed as cell-based, IMR-90. As to conditions: read-out: ID50. Put shortly: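 IMR-90 embryonic fibroblasts (ATCC) were grown in DMEM with 10% FCS and 1% glutamine at 37 °C, 5% CO2. Cells were plated at 4 or 8×10^3/well and attached overnight. They were treated 24 h, in duplicate, with compounds from methanol stocks diluted in medium, with a methanol blank. MTT (5 mg/mL stock) was added for 4 h, formazan dissolved in DMSO, and read at 550 nm.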

For data set [4], the system named is MDA-MB-231. Description: Cytotoxicity against human MDA-MB-231 cells after 24 hrs by MTT assay. The following applies: MDA-MB-231, 24 h, read-out: ID50 (the source's name). It counts as functional. Put shortly:
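MDA-MB-231 cells (ATCC) were cultured in Leibovitz's L-15 with 10% FCS. Cells were seeded at 4 or 8×10^3/well and attached overnight at 37 °C. Compounds dissolved in methanol and diluted in medium were added for 24 h in duplicate, with a methanol blank. MTT (5 mg/mL stock) was added for 4 h, formazan taken up in DMSO, and A550 recorded.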

Data set [5] relates to HT-1080. Nature of the data set: Cytotoxicity against human HT1080 cells after 24 hrs by MTT assay. It is filed as functional. As to conditions: HT-1080, 24 h, read-out: ID50 (the source's name). Put shortly:
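HT-1080 cells (ATCC) were kept in DMEM with 10% FCS, 1% glutamine and 1% vitamins at 37 °C, 5% CO2. Cells were seeded at 4 or 8×10^3/well and attached overnight, then exposed for 24 h in duplicate to methanol-dissolved compounds diluted in medium, with a methanol blank. MTT (5 mg/mL stock) was given for 4 h, formazan solubilized in DMSO, and absorbance read at 550 nm.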

The nature of data set [6]: Cytotoxicity against HUVEC after 24 hrs by MTT assay. As to conditions: human, read-out: ID50. It is filed as cell-based. Put shortly:
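Primary HUVEC from newborns, grown in DMEM/medium 199 with 20% FCS, 10 mM HEPES, heparin and ECGS at 37 °C, 5% CO2. Cells were seeded at 4 or 8×10^3/well and attached overnight. Compounds were added from methanol solutions diluted in medium, with a methanol blank, for 24 h in duplicate. MTT (5 mg/mL stock) was added for 4 h, formazan dissolved in DMSO, and A550 read.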

For `COC(=O)[C@H]1[C@H](C)C[C@H](OC(C)=O)[C@H]2C(C)(C)C[C@](C)(C(=O)OC)[C@@]12O` [DIMETHYL BOTRYDIOATE], the IC50 in data set [1], in data set [2], in data set [4] and in data set [5] was above 10 µg/mL in each case. The CC50 at 24 h in data set [3] and in data set [6] was above 10 µg/mL throughout.
Consider `CC1(C)C[C@](C)(CO)c2c1ccc(CO)c2CO`, for which the IC50 in data set [1], in data set [2], in data set [4] and in data set [5] was above 10 µg/mL in each case. Also, the CC50 at 24 h in data set [3] and in data set [6] was above 10 µg/mL throughout.
For the compound `CC(=O)O[C@H]1C[C@@H](C)[C@H](C(=O)O)[C@@]2(O)[C@@H]1C(C)(C)C[C@]2(C)C=O`, the IC50 in data set [1], in data set [2], in data set [4] and in data set [5] was above 10 µg/mL throughout. For the same compound, the CC50 at 24 h in data set [3] and in data set [6] was above 10 µg/mL throughout.
For `CC(=O)O[C@H]1C[C@@H](C)[C@H](C=O)[C@@]2(O)[C@@H]1C(C)(C)C[C@]2(C)C=O` [BOTRYDIAL], the IC50 in data set [1], in data set [2], in data set [4] and in data set [5] was 1 µg/mL (≈ 3.22 µM) each time. Also, the CC50 at 24 h in data set [3] came to 10 µg/mL (≈ 32.2 µM); in data set [6] it was 1 µg/mL (≈ 3.22 µM).
